Reference: ChEMBL document CHEMBL3046551, “Design, synthesis, and particular biological behaviors of chain-opening nitromethylene neonicotinoids with cis configuration” (2012)

Assays:
Assay type in all cases: functional
Aphis craccivora [1] = test: Insecticidal activity against adult Aphis craccivora (cowpea aphid) assessed as […] activity at 500 mg/l after 24 hr
Method in brief: (§1)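 Apterous adult aphids (40−60 per horsebean seedling) on seedlings dipped 5 s in DMF stock diluted with water containing Triton X-100 (0.1 mg L⁻¹); series concentrations 500.0, 250.0, 125.0 mg L⁻¹ and others. Held at 25 ± 1 °C, 50% RH. Triton water served as control. Mortality scored at 24 h, three repetitions, corrected, probit analysis.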

Aphis craccivora [2] = test: Insecticidal activity against adult Aphis craccivora (cowpea aphid) assessed as […] activity after 24 hr; method in brief: as §1
Empoasca = test: Insecticidal activity against Empoasca (Green Leafhopper)
Aphis craccivora [3] = test: Repellent activity against adult Aphis craccivora (cowpea aphid) at 500 mg/l
Method in brief: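 Y-tube olfactometer choice test. Aphid-free horsebean seedlings were dipped 5 s in DMF-dissolved compound diluted in water with Triton X-100 (0.1 mg L⁻¹) and dried. Treated and control seedlings were placed in opposite arms, and apterous adults were introduced into the third arm. The olfactometer was covered with black cloth at 25 ± 1 °C, 50% RH. Adults per arm were counted after 1 h; three repeats.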

| SMILES | mortality at 500 µg/mL (Aphis craccivora [1]) | other results |
| --- | --- | --- |
| CCOC1CC(C)C([N+](=O)[O-])=C(NCc2ccc(Cl)nc2)N1CC (stereo unspecified) | 85.2% | – |
| COC1CC(C)C([N+](=O)[O-])=C(N(C)Cc2ccc(Cl)nc2)N1C (stereo unspecified) | 23.4% | – |
| CCN(Cc1ccc(Cl)nc1)C1=C([N+](=O)[O-])CCC(OC(C)C)N1C (stereo unspecified) | 15.3% | – |
| CCCOC1CC(C)C([N+](=O)[O-])=C(N(CC)Cc2ccc(Cl)nc2)N1C (stereo unspecified) | 27.2% | – |
| CCCOC1CCC([N+](=O)[O-])=C(N(CC)Cc2ccc(Cl)nc2)N1C (stereo unspecified) | 23.7% | – |
| C=CCOC1CCC([N+](=O)[O-])=C(N(C)Cc2ccc(Cl)nc2)N1C (stereo unspecified) | 15.8% | – |
| CCN(Cc1ccc(Cl)nc1)C1=C([N+](=O)[O-])CCC(O)N1C (stereo unspecified) | 16.2% | – |
| O=[N+]([O-])/N=C1\NCCN1Cc1ccc(Cl)nc1 [IMIDACLOPRID] | 100% | LC50 (Aphis craccivora [2]): 30.9 µM |
| CCN(Cc1ccc(Cl)nc1)C1=C([N+](=O)[O-])C(C)CC(OC)N1C (stereo unspecified) | 27.6% | – |
| C=CCOC1CC(C)C([N+](=O)[O-])=C(N(CC)Cc2ccc(Cl)nc2)N1C (stereo unspecified) | 19.5% | – |
| COC1CC(C)C([N+](=O)[O-])=C2N(Cc3cnc(Cl)s3)CCN21 (stereo unspecified) | 100% | LC50 (Aphis craccivora [2]): 190 µM |
| CCC1CC(OC)N(CC)C(NCc2ccc(Cl)nc2)=C1[N+](=O)[O-] (stereo unspecified) | 84.5% | – |
| N/C(=C\[N+](=O)[O-])NCc1ccc(Cl)nc1 | – | LC95 (Empoasca): >200 ppm |
| CCOC1CCC([N+](=O)[O-])=C(N(C)Cc2ccc(Cl)nc2)N1C (stereo unspecified) | 23.3% | – |
| COC1CCC([N+](=O)[O-])=C(N(C)Cc2ccc(Cl)nc2)N1C (stereo unspecified) | 21.6% | – |
| CCN(Cc1ccc(Cl)nc1)/C(=C/[N+](=O)[O-])NC [NITENPYRAM] | – | LC95 (Empoasca): 40 ppm |

| SMILES | mortality at 500 µg/mL (Aphis craccivora [1]) | other results |
| --- | --- | --- |
| CCCOC1CC(C)C([N+](=O)[O-])=C2N(Cc3ccc(Cl)nc3)CCN21 (stereo unspecified) [PAICHONGDING] | 100% | LC50 (Aphis craccivora [2]): 91.8 µM |
| CCCOC1CC(CC)C([N+](=O)[O-])=C(NCc2ccc(Cl)nc2)N1CC (stereo unspecified) | 93.4% | – |
| CC(C)OC1CCC([N+](=O)[O-])=C(N(C)Cc2ccc(Cl)nc2)N1C (stereo unspecified) | 17.6% | – |
| CCOC1CCC([N+](=O)[O-])=C(N(CC)Cc2ccc(Cl)nc2)N1C (stereo unspecified) | 17.7% | – |
| CCOC1CC(C)C([N+](=O)[O-])=C(N(CC)Cc2ccc(Cl)nc2)N1C (stereo unspecified) | 31.8% | Repellency (Aphis craccivora [3]): 66.4% |
| CCCOC1CC(C)C([N+](=O)[O-])=C(NCc2ccc(Cl)nc2)N1CC (stereo unspecified) | 94.6% | – |
| CCN(Cc1ccc(Cl)nc1)C1=C([N+](=O)[O-])CCC(OC)N1C (stereo unspecified) | 24.3% | – |
| CCN(Cc1ccc(Cl)nc1)C1=C([N+](=O)[O-])C(C)CC(OC(C)C)N1C (stereo unspecified) | 25.8% | – |
| CC(C)OC1CC(C)C([N+](=O)[O-])=C(N(C)Cc2ccc(Cl)nc2)N1C (stereo unspecified) | 25.9% | – |
| CCOC1CC(C)C([N+](=O)[O-])=C(N(C)Cc2ccc(Cl)nc2)N1C (stereo unspecified) | 17.1% | – |
| CCCOC1CCC([N+](=O)[O-])=C(N(C)Cc2ccc(Cl)nc2)N1C (stereo unspecified) | 15.2% | – |
| CCC1CC(OC(C)C)N(C)C(NCc2ccc(Cl)nc2)=C1[N+](=O)[O-] (stereo unspecified) | 83.6% | – |
| CC(C)OC1CC(C)C([N+](=O)[O-])=C2N(Cc3ccc(Cl)nc3)CCN21 (stereo unspecified) | 100% | LC50 (Aphis craccivora [2]): 262 µM |
| CCN1C(NCc2ccc(Cl)nc2)=C([N+](=O)[O-])C(C)CC1OC(C)C (stereo unspecified) | 75% | – |
| CCCOC1CC(C)C([N+](=O)[O-])=C(N(C)Cc2ccc(Cl)nc2)N1C (stereo unspecified) | 28.3% | – |
